Cneo AK release – causes C. neoformans cell lysis. adenylate kinase release luminescence, 4 h; normalised: neutral wells 0, clomiphene wells 100. lysis activity, % at 15 µM. 360,000 tested, 0.2% active. AID 651654;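 active means mean lysis activity across replicates of at least 80%, whatever share of replicates individually reach that level; inactive means mean lysis activity below 80%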
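Material: C. neoformans cells | Amount: Yeast cell density of 5 × 10^6 cells/mL | Medium: Fresh YPD growth medium | Dosing: Single dose | Times: Static 4 h at 37 °C with compound, 1 h detection | Detection: AK luminescence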
MITF TRPM1 HTS – MITF TRPM1 promoter activation in melanoma cells. activation, % at 12.5 µM. 300,000 tested, 0.75% active. SK-MEL-5 TRPM1-promoter luciferase, 24 h; % of positive control, neutral wells = 0;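 active means mean activation of at least 80% with every replicate also reaching 80%; inconclusive means mean reaches 80% but some replicate falls short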;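 further: 0% = neutral control wells and 100% = parthenolide positive control wells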
esBAF inh – SWI/SNF esBAF complex inhibition; 350,000 tested, 2% active; mouse ES cells, Bmi1-luciferase knock-in reporter, 24 h; 100% = twice the neutral-well signal; reporter increase, % at 12.5 µM; AID 602393; in the data active means activation above about 40%; inconclusive means no clear call, values can overlap the other calls;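 further: 0% = median of the plate's neutral control wells and 100% = double that signal; a rise in the Bmi1 reporter signal indicates esBAF inhibition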
ERAP1 HTS inh – ERAP1 (human) enzyme inhibition. recombinant ERAP1, Leu-AMC fluorescence, 60 min. 340,000 tested, 0.15% active. Q9NZ08. inhibition, % at 10.7 µM;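 active means mean replicate inhibition of at least 30%, or all replicates individually reaching that 30% level; inactive means mean below 30% and not every replicate reaching it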;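 further: 0% = neutral control wells and 100% = L-leucinethiol positive control wells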
Target sequence (Q9NZ08 whole entry, looked up): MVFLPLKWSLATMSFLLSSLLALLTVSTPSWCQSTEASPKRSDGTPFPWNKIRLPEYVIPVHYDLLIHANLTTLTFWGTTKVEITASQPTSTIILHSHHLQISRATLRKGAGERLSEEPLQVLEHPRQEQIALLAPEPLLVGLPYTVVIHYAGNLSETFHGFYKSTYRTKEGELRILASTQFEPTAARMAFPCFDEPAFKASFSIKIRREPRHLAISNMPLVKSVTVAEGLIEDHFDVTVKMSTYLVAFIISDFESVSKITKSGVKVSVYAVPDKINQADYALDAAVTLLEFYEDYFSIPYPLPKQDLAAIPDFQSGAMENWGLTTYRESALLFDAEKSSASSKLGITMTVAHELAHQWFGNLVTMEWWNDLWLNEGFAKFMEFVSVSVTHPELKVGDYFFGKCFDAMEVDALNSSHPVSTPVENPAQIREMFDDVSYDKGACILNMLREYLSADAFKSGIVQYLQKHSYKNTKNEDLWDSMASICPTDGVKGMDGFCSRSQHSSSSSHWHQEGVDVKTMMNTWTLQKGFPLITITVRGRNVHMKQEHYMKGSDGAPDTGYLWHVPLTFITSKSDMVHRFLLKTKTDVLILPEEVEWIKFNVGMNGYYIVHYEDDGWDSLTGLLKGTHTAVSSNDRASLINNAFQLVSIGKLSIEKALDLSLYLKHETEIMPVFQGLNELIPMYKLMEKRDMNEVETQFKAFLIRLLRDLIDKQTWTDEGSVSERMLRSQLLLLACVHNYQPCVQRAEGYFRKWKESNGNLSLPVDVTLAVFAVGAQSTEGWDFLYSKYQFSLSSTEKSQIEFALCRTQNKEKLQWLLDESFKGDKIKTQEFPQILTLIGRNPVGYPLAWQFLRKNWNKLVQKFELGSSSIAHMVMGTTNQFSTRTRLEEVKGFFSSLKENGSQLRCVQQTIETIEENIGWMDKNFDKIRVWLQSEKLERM
Env fusion inh – inhibitors of HIV Env-mediated cell fusion. 360,000 tested, 1.1% active. HeLa-JRFL Env/CEM21 cell fusion, luciferase. inhibition, % at 12.3 µM. AID 651610;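 active means mean replicate inhibition score of at least 50 and every replicate individually at or above 50; inconclusive means only one of the two criteria met; inactive means mean below 50 and not all replicates reaching 50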;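 further: 0% = plate neutral controls and 100% = maraviroc near 300 nM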
Wnt bcat act – activators of Wnt/beta-catenin signaling. Wnt/beta-catenin reporter cell assay, activator, plate reader. activation, % at 9.35 µM. 300,000 tested, 1.2% active; in the data active means activation above about 30%, passing the limit was not always enough; inconclusive means no clear call, values can overlap the other calls;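 further: 0% = neutral control wells and 100% = positive control wells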
Starred values were filed as active, the others as inactive; i = inactive; ? = inconclusive; nt = not tested or not shown; [ ] = another dose, or the depositor's remark. In the library only some 3.5% were active in any assay of this set; here they are far more common.

SMILES	Cneo AK release	MITF TRPM1 HTS	esBAF inh	ERAP1 HTS inh	Env fusion inh	Wnt bcat act
C/C(=N\Nc1ccccn1)c1ccc(C(C)C)cc1	-1	125*	64*	-2	-11	5
O=C(Nc1ccccc1)c1ccc(Br)o1	0	42	39	0	-59	13
COc1ccc(CNC(=O)N(C)C[C@@H]2OCc3ccccc3-c3c(n(C)c4ccccc34)C(=O)N([C@H](C)CO)C[C@@H]2C)cc1	59	nt	46*	-4	85*[16.7 µM]	nt
O=C(Cc1ccc(Cl)cc1)NC1CCCCCC1	-2	26	54*	-1	-39	3
CC(C)NC(=O)Nc1ccc2c(c1)C(=O)N([C@@H](C)CO)C[C@@H](C)[C@@H](CN(C)C(=O)Nc1ccc(C(F)(F)F)cc1)OCCCC[C@@H](C)O2	3	nt	-2	-2	79*[16.7 µM]	nt
CC(C)OC(=O)c1ccc2ccc(-c3ccccc3)nc2c1	-6	nt	55*	-2	-255	24
NCC[C@H]1CC[C@H](NC(=O)CCN2CCCCC2)[C@@H](CO)O1	3	nt	-3	-3	-7[16.7 µM]	nt
COc1ccc(CN(C)C[C@H]2OCCCC[C@@H](C)Oc3ccc(NS(=O)(=O)c4ccc(F)cc4)cc3C(=O)N([C@@H](C)CO)C[C@H]2C)cc1	-2	nt	0	-4	-8[16.7 µM]	nt
Clc1ccc(/C=N/Nc2ncnc3ccccc23)cc1Cl	-2	nt	74*	nt	i	?
CC(=O)Nc1cccc(-c2csc(C(O)c3ccc(F)cc3)n2)c1 (stereo unspecified)	-1	nt	18	2	12	-1
COc1ccc2c(c1)[nH]c1c(N3CCN(Cc4ccc5c(c4)OCO5)CC3)ncnc12	0	-20	-23	nt	97*	nt
COCC(=O)N1CC2(C1)[C@H](c1ccc(-c3cccc(F)c3)cc1)[C@H](CO)N2C(=O)COC	nt	nt	nt	5	nt	nt
C[C@H](CO)N1C[C@H](C)[C@H](CN(C)S(=O)(=O)c2ccc(Cl)cc2)Oc2ccc(NS(=O)(=O)c3ccccc3)cc2CC1=O	-2	nt	-2	nt	55*[16.7 µM]	nt
Oc1ccc(Br)cc1/C=N/n1cnc2ccccc21	-2	28	53*	nt	-30	nt
Cc1cc(NC(=O)CCC2CCCCC2)no1	nt	nt	10	nt	-66	nt
COc1ccc(/C=N/Nc2nonc2N)c(OC)c1	nt	-4	nt	-2	65*	-6
FC(F)(F)c1ccc(N2CCN(c3cc(-c4ccccc4)nc4ncnn34)CC2)nc1	0	-5	5	nt	77*	nt
CN(C)C(=O)[C@@H]1[C@@H](CO)[C@@H]2Cn3c(ccc(-c4ccccc4)c3=O)[C@H]1N2C(=O)C1CCCC1	-2	nt	3	2	nt	nt
OC[C@H]1[C@H](c2ccc(-c3cccc(F)c3)cc2)[C@H]2CN(Cc3cncnc3)CCCCN21	-4	nt	0	1	nt	nt
Cc1cccn2c(=O)c3cc(C(=O)NCC(C)C)sc3nc12	3	10	11	0	-9	0
CCCN1C=CC(=C2C(=O)c3ccccc3C2=O)C=C1	-5	-104	-83	nt	107*	nt
Nc1nc2c(ncn2[C@@H]2O[C@H](C(=O)NCC(c3ccccc3)c3ccccc3)[C@@H](O)[C@H]2O)c(=O)[nH]1	nt	nt	nt	0	75*	-4
CCOc1ccc(NC(=O)C2CCCN2C(=O)Oc2ccccc2)cc1 (stereo unspecified)	0	2	5	57*	5	-4
CCCC(=O)Nc1ccc(C(=O)COC(=O)C2CC2C)cc1 (stereo unspecified)	-2	79	39	0	-51	45*
CNC[C@@H]1OCCCC[C@@H](C)Oc2ccc(NC(=O)c3ccccc3)cc2C(=O)N([C@@H](C)CO)C[C@@H]1C	2	nt	-1	0	11[16.7 µM]	nt
SMILES	Cneo AK release	MITF TRPM1 HTS	esBAF inh	ERAP1 HTS inh	Env fusion inh	Wnt bcat act
COc1cccc(S(=O)(=O)N[C@H]2CC[C@H](CC(=O)NCc3ccncc3)O[C@@H]2CO)c1	28	nt	-4	1	66*[16.7 µM]	nt
CC(NC(=O)CN(C)CC(=O)Nc1ccc(Cl)c(C(F)(F)F)c1)c1ccccc1 (stereo unspecified)	0	-13	-8	0	103*	-1
O=[N+]([O-])c1ccccc1OCCCOc1cccc2cccnc12	-8	nt	60*	0	-24	13
OCc1cn(-c2ccccc2)nc1-c1ccc(-c2nn(-c3ccccc3)cc2CO)cc1	2	-4	-2	nt	nt	-2
CCCNC(=O)N1C[C@H](C)[C@H](OC)CN(C)C(=O)c2ccc(NS(=O)(=O)CC(F)(F)F)cc2OC[C@@H]1C	-4	nt	2	0	-20[16.7 µM]	nt
C[C@@H]1CN([C@@H](C)CO)S(=O)(=O)c2ccc(C#CCN(C)C)cc2O[C@@H]1CN(C)Cc1ccccc1	9	nt	-7	1	-23[16.7 µM]	nt
N#Cc1sc2nc3c(c(-c4ccco4)c2c1N)CCCC3	1	2	-13	nt	nt	nt
c1ccc(-n2ncc3c(NCc4ccccn4)ncnc32)cc1	nt	60	24	1	nt	5
CSc1ccc(/C=C/C(=O)c2c(O)cc(C)oc2=O)cc1	8	28	54*	2	-63	19
CCOC(=O)c1sc(NC(=O)C(C)(C)C)cc1C	-2	nt	57*	2	-34	27
Cc1nn(CC(=O)NCc2ccccc2)c(C)c1[N+](=O)[O-]	2	-4	4	nt	nt	nt
Cc1oc2c(c(C)cc3oc(=O)c(CC(=O)N[C@H](C(=O)O)C(C)C)c(C)c32)c1C	2	4	0	35*	7	-2
C[C@@H]1CN([C@@H](C)CO)S(=O)(=O)c2ccc(-c3ccc(C#N)cc3)cc2O[C@@H]1CN(C)C	-7	nt	-3	-3	10[16.7 µM]	nt
COC(=O)c1ccccc1NC(=O)c1cccc(COc2ccccc2Cl)c1	-2	7	nt	3	-277	26
Cc1ccc2c(COC(=O)c3ccccc3OC(F)F)cc(=O)oc2c1	8	69	48*	-3	-2	-2
Cc1cc(=O)oc2cc(NC(=O)c3ccc(OC(F)F)cc3)ccc12	-3	86*	57*	-4	-20	11
Cc1ccc(C2=N/C(=C\N3CCCCC3)C(=O)O2)cc1	5	?	36	nt	-113	63*
C[C@@H]1CN([C@H](C)CO)C(=O)c2cc(NC(=O)CCCCCC(=O)Nc3ccccc3N)ccc2O[C@H]1CN(C)C(=O)NC1CCCCC1	nt	nt	nt	0	nt	nt
N#Cc1ccccc1NC(=O)c1ccc2c(c1)OCCO2	-7	nt	45*	-2	-31	6
Cn1cnc(S(=O)(=O)N2C[C@@H](O)COC[C@@H]3O[C@@H](CC(=O)NCc4ccc(F)cc4)CC[C@H]32)c1	-1	nt	-6	-2	nt	nt
CCOc1ccc(OCc2ccc(C(=O)N3CCOCC3)cc2)cc1	-2	nt	35	nt	-3	nt
Clc1ccccc1CSc1nnc(-c2ccccn2)n1Cc1ccco1	-3	nt	-16	nt	66*	nt
O=C(Nc1nc2c(s1)COc1ccccc1-2)c1cccs1	1	nt	-3	6	-116	1
COc1ccc(CN2C[C@H](C)[C@@H](OC)CN(C)C(=O)c3cc(NC(=O)c4nc5ccccc5s4)ccc3OC[C@@H]2C)cc1	-1	nt	-2	0	nt	nt
C=CC(C)N1C(=O)S/C(=C\c2ccc(N3CCOCC3)cc2C)C1=O (stereo unspecified)	nt	44	nt	8	-17	11
CCN(CCn1cccn1)C(=O)c1cc(COc2cc(C)ccc2C)on1	-1	61	70*	-1	-24	?
CC(C)c1cc(C(=O)Nc2cc(Cl)ccc2O)no1	2	62	55*	nt	-60	nt
